This is an account of results in ChEMBL document CHEMBL1149243, “Lactams as EP4 prostanoid receptor agonists. 3. Discovery of N-ethylbenzoic acid 2-pyrrolidinones as subtype selective agents” (J Med Chem, 2004).

Structures are written as SMILES.

In data set [1] the target is T1, Prostaglandin E2 receptor EP1 subtype (Homo sapiens, UniProt P34995).
T1 sequence (P34995 whole entry): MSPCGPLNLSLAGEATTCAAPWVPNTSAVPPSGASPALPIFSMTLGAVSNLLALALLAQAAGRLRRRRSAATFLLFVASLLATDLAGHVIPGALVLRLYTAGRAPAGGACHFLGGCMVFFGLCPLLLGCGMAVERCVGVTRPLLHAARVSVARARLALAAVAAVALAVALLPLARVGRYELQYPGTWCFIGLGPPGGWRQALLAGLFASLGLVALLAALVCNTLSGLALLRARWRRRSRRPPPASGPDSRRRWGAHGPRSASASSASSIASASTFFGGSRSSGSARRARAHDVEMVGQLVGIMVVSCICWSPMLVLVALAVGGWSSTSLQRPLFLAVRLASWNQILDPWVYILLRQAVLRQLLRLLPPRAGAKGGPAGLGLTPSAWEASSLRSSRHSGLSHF
Put plainly: Binding affinity to human EP1 receptor.

Data set [2] addresses T2, Prostaglandin E2 receptor EP3 subtype (Homo sapiens, UniProt P43115).
T2 sequence (P43115 whole entry): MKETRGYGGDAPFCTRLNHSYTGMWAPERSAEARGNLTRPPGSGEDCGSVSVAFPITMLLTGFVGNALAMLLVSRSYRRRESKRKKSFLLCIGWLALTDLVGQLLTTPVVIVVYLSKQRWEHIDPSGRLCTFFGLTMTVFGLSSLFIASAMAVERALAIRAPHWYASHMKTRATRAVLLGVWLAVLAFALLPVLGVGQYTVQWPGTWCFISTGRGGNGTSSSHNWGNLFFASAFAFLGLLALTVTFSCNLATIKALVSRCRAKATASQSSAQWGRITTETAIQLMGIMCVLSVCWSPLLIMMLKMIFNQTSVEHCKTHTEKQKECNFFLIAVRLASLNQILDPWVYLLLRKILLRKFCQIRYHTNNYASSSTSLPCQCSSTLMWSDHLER
Put plainly: Binding affinity to human EP3 receptor.

In data set [3] the target is T3, Prostaglandin E2 receptor EP4 subtype (Homo sapiens, UniProt P35408). Put plainly: Functional activity at human EP4 receptor.
Data set [4] has as its target Prostaglandin E2 receptor EP2 subtype (Homo sapiens, UniProt P43116). Put plainly: Binding affinity to human EP2 receptor.
In data set [5] the target is T3, Prostaglandin E2 receptor EP4 subtype. Briefly: Binding affinity to human EP4 receptor.
Data set [6] can be described thus: Clearance in Wistar Han rat at 1 mg/kg, iv. Also noted: dose 1 mg/kg, route intravenous. The following applies: in vivo. The data set is classed as ADME, organism-based. An outline of the steps: (§1)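 Single i.v. dose of 1.0 mg/kg lactam; parent compound in plasma quantified by LC-MS/MS with detection down to 0.1 ng/mL. Reported values are averages after i.v. dosing.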

Data set [7] is described as follows: Half life in Wistar Han rat at 1 mg/kg, iv. The class given is ADME, organism-based. Further details: dose 1 mg/kg, route intravenous. The note with it: in vivo. In short, it runs like this: as §1
Data set [8] can be described thus: Volume of distribution in Wistar Han rat at 1 mg/kg, iv. The data set is classed as ADME, organism-based. Also noted: dose 1 mg/kg, route intravenous. The following applies: in vivo, read-out: Vbeta. An outline of the steps: as §1

Sequence of Prostaglandin E2 receptor EP2 subtype (P43116 whole entry): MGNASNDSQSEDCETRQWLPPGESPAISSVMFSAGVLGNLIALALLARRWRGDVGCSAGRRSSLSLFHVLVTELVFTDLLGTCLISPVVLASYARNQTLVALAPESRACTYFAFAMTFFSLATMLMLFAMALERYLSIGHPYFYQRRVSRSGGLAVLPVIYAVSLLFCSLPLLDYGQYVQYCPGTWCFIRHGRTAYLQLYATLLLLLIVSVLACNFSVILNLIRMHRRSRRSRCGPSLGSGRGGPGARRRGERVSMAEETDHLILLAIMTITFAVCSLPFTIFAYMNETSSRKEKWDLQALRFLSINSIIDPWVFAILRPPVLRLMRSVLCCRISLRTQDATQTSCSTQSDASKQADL
T3 sequence (P35408 whole entry): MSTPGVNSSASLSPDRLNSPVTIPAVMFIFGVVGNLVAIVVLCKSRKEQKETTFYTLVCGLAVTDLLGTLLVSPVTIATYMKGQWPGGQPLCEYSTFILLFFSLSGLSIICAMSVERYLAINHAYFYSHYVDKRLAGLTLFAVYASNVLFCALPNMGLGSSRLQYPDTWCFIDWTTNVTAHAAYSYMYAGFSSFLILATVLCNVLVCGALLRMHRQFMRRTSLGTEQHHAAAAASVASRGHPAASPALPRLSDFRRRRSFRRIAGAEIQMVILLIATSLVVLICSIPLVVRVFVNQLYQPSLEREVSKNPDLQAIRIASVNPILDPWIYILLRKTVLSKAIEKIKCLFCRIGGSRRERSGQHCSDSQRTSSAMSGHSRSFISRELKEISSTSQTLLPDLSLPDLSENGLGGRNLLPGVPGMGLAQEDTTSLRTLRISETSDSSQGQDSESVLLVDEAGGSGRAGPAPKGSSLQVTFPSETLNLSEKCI

In the case of `Cc1cc(Cl)ccc1-c1cccc([C@H](O)CC[C@H]2CCC(=O)N2CCc2ccc(C(=O)O)cc2)c1`, the Ki in data set [1] was 18 µM; in data set [2] it was 54 µM. Further, the EC50 in data set [3] is reported as 0.04 nM (agonist).

For the compound `COCc1cccc(C[C@H](O)/C=C/[C@H]2CCC(=O)N2CCc2ccc(C(=O)O)cc2)c1`, the Ki was 2.5 µM (antagonist) in data set [4], more than 100 µM in data set [2] and 0.0007 µM (antagonist) in data set [5]. For the same compound, in data set [3], the EC50 is on record as 5.9 nM (agonist).

Compound `CCCCC[C@H](O)/C=C/[C@H]1CCC(=O)N1CCCCCCC(=O)O` had a clearance in data set [6] of 91.7 mL/min/kg. The compound further gave a half-life in data set [7] of 52.2 min. Moreover, the Vd in data set [8] turned out to be 6.9 L/kg.

Consider `CCCCC[C@H](O)CC[C@H]1CCC(=O)N1CCc1ccc(C(=O)O)cc1`, for which the values for the Ki in data set [4], in data set [2] and in data set [5] were 0.035 µM (antagonist), 90.3 µM and 0.017 µM (antagonist), respectively. Besides, in data set [3], the EC50 was 130 nM (agonist). In data set [6], this compound gave a clearance of 50 mL/min/kg. This compound gave a half-life in data set [7] of 210 min. Further, the Vd in data set [8] is 15.3 L/kg.

With `CCCCC[C@H](O)/C=C/[C@H]1CCC(=O)N1CCSCCCC(=O)O`, the Ki in data set [4] is 4.7 µM (antagonist); in data set [2], 1.9 µM (antagonist); in data set [5], 0.0038 µM (antagonist). In addition, the EC50 in data set [3] was 17 nM (agonist). In addition, the clearance in data set [6] is 10.5 mL/min/kg. The same compound gave a half-life in data set [7] of 45.6 min.

On to `CCCCC[C@H](O)/C=C/[C@H]1CCC(=O)N1CCc1ccc(C(=O)O)s1`, for which the Ki in data set [4] was 3.7 µM (antagonist); in data set [2], more than 100 µM; in data set [5], 0.0069 µM (antagonist). The EC50 in data set [3] is recorded as 12 nM (agonist).

Consider `CCCCC[C@H](O)/C=C/[C@H]1CCC(=O)N1CCc1ccc(C(=O)O)cc1`, for which the Ki was more than 100 µM in data set [1], 11 µM in data set [2] and 0.0029 µM (antagonist) in data set [5]. For the same compound, the EC50 in data set [3] is 11 nM (agonist). This compound had a clearance in data set [6] of 41.7 mL/min/kg. In addition, the half-life in data set [7] is 46.8 min.

On to `O=C(O)c1ccc(CCN2C(=O)CC[C@@H]2CC[C@@H](O)CCC2CCC2)cc1`, for which the results for the Ki in data set [4], in data set [2] and in data set [5] were 0.22 µM (antagonist), 77 µM and 0.018 µM (antagonist), respectively. In data set [3], the EC50 is listed as 150 nM (agonist).

Regarding `CCCCC[C@H](O)/C=C/[C@H]1CCC(=O)N1CCCCOCC(=O)O`, the Vd in data set [8] turned out to be 1.5 L/kg.

With `O=C(O)c1ccc(CCN2C(=O)CC[C@@H]2/C=C/[C@@H](O)CCC2CCC2)cc1`, the Ki is 0.075 µM (antagonist) in data set [4], 79 µM in data set [2] and 0.001 µM (antagonist) in data set [5]. The EC50 in data set [3] is recorded as 0.2 nM (agonist).

As a reminder, the Ki is the dissociation constant of the complex between target and ligand, obtained from inhibition or displacement. The term EC50 denotes the concentration needed to bring the measured effect to its halfway point. For orientation: clearance means the rate of elimination divided by the concentration. A higher clearance goes with efficient removal. For orientation: half-life means how long it takes for the measured level to halve. A high value points to slow decline.
